Common to all, as to assay type: functional, cell-based
One test deals with A2780. The experiment in a line: Cytotoxicity against human A2780 cells by MTT assay. A digest of the protocol:
(§1)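 5-day MTT test on human tumor cells (KB epidermoid, HCT-8 ileocecal carcinoma, A2780 epithelial); cell-generated MTT-formazan solubilized in dimethyl sulfoxide and read as a measure of cell growth.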
(Formazan colour is commonly taken as a measure of viable cells.)

For a further test, the system named is KB. Put plainly: Cytotoxicity against human KB cells by MTT assay. A digest of the protocol:
as §1

A short description of test [1]: Cytotoxicity against HCT cells by MTT assay. The conditions noted are these: Homo sapiens. A digest of the protocol:
as §1

In brackets after ≈: the same amount, converted by molar mass.

In the case of `CCCCCCCCCC[C@H](O)[C@H]1CC[C@H]([C@H](O)CCCCCC(O)CCCCCCCCCCC2=C[C@H](C)OC2=O)O1` (some centres not stated) [CALAMISTRIN D], the IC50 (usually the concentration at which inhibition is half-maximal) was found to be 0.431 µg/mL (≈ 0.708 µM) with A2780, 0.0273 µg/mL (≈ 0.0448 µM) in the test on KB and 0.0732 µg/mL (≈ 0.12 µM) in test [1].
For `CCCCCCCC[C@@H](O)[C@H]1CC[C@H]([C@H]2CC[C@H]([C@H](O)CCCCCCCCCCC[C@@H](O)CCC3=C[C@H](C)OC3=O)O2)O1` [CALAMISTRIN G], in that order: 0.00197 µg/mL (≈ 0.00316 µM), 0.02 µg/mL (≈ 0.0321 µM) and 0.00331 µg/mL (≈ 0.00531 µM).
The corresponding values for `CCCCCCCCCC[C@@H](O)[C@H]1CC[C@H]([C@H](O)CCCCCC(O)CCCCCCCCCCC2=C[C@H](C)OC2=O)O1` (some centres not stated) [CALAMISTRIN C] are 0.00315 µg/mL (≈ 0.00517 µM), 0.0605 µg/mL (≈ 0.0994 µM) and 0.00473 µg/mL (≈ 0.00777 µM).
On to `CCCCCCCC[C@H](O)[C@H]1CC[C@H]([C@H]2CC[C@H]([C@H](O)CCCCCCCCCCCC(O)CCC3=C[C@H](C)OC3=O)O2)O1` (some centres not stated) [CALAMISTRIN F], for which the figures for the IC50 (with A2780; in the test with KB; in test [1]) were 0.0366 µg/mL (≈ 0.0588 µM), 0.051 µg/mL (≈ 0.0819 µM) and 0.00227 µg/mL (≈ 0.00364 µM), respectively.

The values are drawn from ChEMBL document CHEMBL1155577, “New annonaceous acetogenins from the roots of Uvaria calamistrata” (J Nat Prod, 2000).
